Screens (PubChem BioAssay)
ERAP1 inh – ERAP1 (human) enzyme inhibition. Q9NZ08. recombinant ERAP1, Leu-AMC fluorescence, 60 min. inhibition, % at 10.7 µM. 340,000 compounds, 0.15% hits. AID 652197;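 active means mean replicate inhibition of at least 30%, or all replicates individually reaching that 30% level; inactive means mean below 30% and not every replicate reaching it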
FGF22 binding – binders of recombinant human FGF22 by thermal shift; AID 651658; activity (Tm shift, normalised), % at 9.99 µM; 340,000 compounds, 1.5% hits; SYPRO orange fluorescence; percent of sucrose octasulfate shift, DMSO zero;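 active means mean Tm shift, scaled 0 neutral to 100 positive control, at about 1.3% or above, every replicate too, limit read from the data; inconclusive means no clear call, values can overlap the other calls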
ERp5 block – blocks human ERp5 reductase activity on insulin; ERp5 insulin aggregation, absorbance 650 nm, 90 min; Q15084; AID 651711; 350,000 compounds, 0.05% hits; inhibition, % at 9.99 µM;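 active means mean replicate inhibition above about 25%, with every replicate also reaching it, limit read from the data, passing the limit was not always enough; inconclusive means only one of those two criteria met; inactive means neither criterion met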
S100A4 inh HTS – inhibitors of human S100A4 binding to myosin IIA peptide; inhibition, % at 10.7 µM; 360,000 compounds, 0.14% hits; AID 652163; S100A4/TAMRA-MyoIIA peptide fluorescence polarization;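 active means mean inhibition of at least 70% across replicates, with every replicate also reaching that level; inconclusive means mean inhibition reaches 70% but some replicates fall short; inactive means mean inhibition below 70%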
Target sequence (P26447 whole entry, looked up): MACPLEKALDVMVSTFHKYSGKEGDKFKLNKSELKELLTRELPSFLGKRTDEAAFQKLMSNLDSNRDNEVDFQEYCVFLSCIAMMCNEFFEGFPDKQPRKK
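Assay system: human S100A4 monomer with TAMRA-labelled myosin IIA peptide / Buffer or medium: Calcium-containing HEPES buffer, pH 7.2 / Reagent: TAMRA-labelled myosin IIA heavy-chain peptide probe, 5 nM / Compound: one dose per compound / Timing: polarization read 5 min after assay mix addition, stable 5–60 min / Benchmarks: neutral control DMSO, positive control TFP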
PDI inh – PDI (human) enzyme inhibition; 350,000 compounds, 0.052% hits; PDI insulin aggregation turbidity, A650, 90 min; inhibition, % at 10 µM; P07237;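 active means mean inhibition across replicates of 30% or more, whatever share of single replicates reach that level; inconclusive means mean inhibition below 30% while every single replicate reaches 30%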
Target sequence (P07237 whole entry, looked up): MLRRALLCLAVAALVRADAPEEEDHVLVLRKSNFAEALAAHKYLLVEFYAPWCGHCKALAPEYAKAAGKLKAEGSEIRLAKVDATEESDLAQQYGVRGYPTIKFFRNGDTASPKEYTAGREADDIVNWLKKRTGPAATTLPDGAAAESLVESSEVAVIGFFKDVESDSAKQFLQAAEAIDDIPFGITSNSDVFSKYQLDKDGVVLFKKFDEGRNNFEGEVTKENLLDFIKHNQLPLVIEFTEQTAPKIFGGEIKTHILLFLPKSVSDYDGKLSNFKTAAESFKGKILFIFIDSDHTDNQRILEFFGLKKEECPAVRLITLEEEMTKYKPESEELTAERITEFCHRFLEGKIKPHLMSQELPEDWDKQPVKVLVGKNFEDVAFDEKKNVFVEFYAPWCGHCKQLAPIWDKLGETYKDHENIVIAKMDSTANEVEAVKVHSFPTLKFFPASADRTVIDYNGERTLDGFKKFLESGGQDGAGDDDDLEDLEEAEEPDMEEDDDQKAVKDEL
Hits are given with their value; - = inactive; ? = inconclusive; . = not tested or not shown; + = active, no number. This excerpt belongs to a sample that is enriched for hits.

SMILES	ERAP1 inh	FGF22 binding	ERp5 block	S100A4 inh HTS	PDI inh
CCC(C(=O)Nc1cc(Cl)ccc1OC)c1ccccc1 (configuration not stated)	-	43	-	-	-
CC(C)(C)OC(=O)NCc1ccc(NC(=O)c2nc[nH]c2C(=O)N[C@@H](Cc2ccccc2)C(=O)OCc2ccccc2)cc1	.	-	-	-	-
O=C(Cn1c(=O)sc2ccccc21)Nc1ccc(S(=O)(=O)N2CCCC2)cc1	.	.	.	.	-
COc1cccc(C(=O)NCC(=O)OCC(=O)c2ccccc2)c1	.	.	.	.	-
CN1CCN(c2ccc(NC(=O)c3ccc(Br)o3)cc2)CC1	-	-	-	-	-
C[C@H](CO)N1C[C@H](C)[C@H](CN(C)C(=O)Cc2ccncc2)Oc2ncc(C#Cc3ccccc3F)cc2C1=O	-	-	-	-	.
COc1ccc(NC(=S)NCc2ccc3c(c2)OCO3)cc1	-	43	-	-	-
CCC(=O)Nc1ccc2c(c1)OC[C@H](C)N(Cc1ccccc1C(=O)O)C[C@H](C)[C@@H](OC)CN(C)C2=O	-	-	-	90	.
COc1cccc(C(=O)SC2=NCCS2)c1	-	-	-	-	-
CC(OC(=O)c1ccncc1)C(=O)Nc1cccc([N+](=O)[O-])c1 (configuration not stated)	-	43	-	-	-
CCOC(=O)c1c[nH]c2nc(C)ccc2c1=O	-	43.1	-	-	-
CCOc1ccc(C(=O)N(CC)CC(=O)Nc2ccc3c(c2)OCCO3)cc1OCC	-	-	-	-	-
O=C(O)c1ccccc1-c1c2cc(I)c(=O)c(I)c-2oc2c(I)c(O)c(I)cc12	106.1	-	-	+	-
Cc1nn(-c2ccc3ccccc3c2)c(=O)c2ccccc12	-	43.9	-	-	-
O=C(CSc1ncnc2c1oc1ccccc12)OCc1ccccc1	-	-	-	-	-
C=CCNC(=S)NC(CC(=O)OC)c1ccc2c(c1)OCO2 (configuration not stated)	-	43	-	-	-
O=[N+]([O-])c1ccccc1S(=O)(=O)Nc1ccc(S(=O)(=O)Nc2nccs2)cc1	-	-	-	-	-
Cc1cc(C(=O)Nc2cccc3c2O[C@@H](CN(C)C(=O)Nc2cccc4ccccc24)[C@@H](C)CN([C@@H](C)CO)C3=O)n(C)n1	-	-	-	-	.
Cc1ccc(-n2c(C)nn(CC3CC3)c2=O)cc1	-	-	-	-	-
CCC12CN3CC(CC)(CN(C1)C3c1ccc([N+](=O)[O-])o1)C2=O (configuration not stated)	-	43	-	-	-
O=C(Nc1cc(C(F)(F)F)ccc1N1CCCCC1)C1=COCCO1	-	1.9	-	-	-
COC(=O)c1ccccc1-c1ccc(/C=N/NC(N)=O)o1	.	2.9	-	-	-
O=C(O)c1c(-c2ccc(Cl)cc2)cn2ccccc12	-	43	-	-	-
O=C1NCCN1Cc1ccc(Cl)cc1	-	44	-	-	-
O=C(NNc1cccc(Cl)n1)Nc1ccc(F)cc1	-	44	-	-	-
SMILES	ERAP1 inh	FGF22 binding	ERp5 block	S100A4 inh HTS	PDI inh
O=C(O)c1ccccc1-c1ccccc1C(=O)Nc1ccc2c(c1)oc(=O)c1ccccc12	-	.	-	-	-
CCN(CC)Cc1c(O)ccc2c(C)c(CC(=O)OC)c(=O)oc12	.	.	.	.	-
Cc1cc(C)cc(C(=O)N[C@@H](C)C(=O)N2CCC3(CC2)NCCc2[nH]cnc23)c1	-	43	-	-	-
CCCOn1c(OCC(C)C)nc2ccccc2c1=O	.	.	.	.	-
COc1ccc(-c2nc(-c3ccccn3)ncc2S(C)(=O)=O)cc1	-	-	-	-	-
C/C(=N\NC(=O)c1ccc(NS(=O)(=O)c2cccs2)cc1)c1ccc(Cl)cc1	.	.	.	.	-
COc1ccc2nc(C)cc(N3CCC(C(N)=O)CC3)c2c1	-	43	-	-	-
COCc1cc(SC2CCCCC2)nc(C)n1	-	43.2	-	-	-
C=CCNC(=O)[C@H]1[C@@H]2C(=O)O[C@@H](c3ccccc3)[C@@H](c3ccccc3)N2[C@@H](c2ccc(O)cc2)[C@]12C(=O)N(C(=O)OCCOC)c1ccc(C#CCC(C(=O)OC)C(=O)OC)cc12	-	18.3	-	?	.
Cc1cc(NC(=O)CCc2c[nH]c3ccccc23)ccc1Oc1cccnc1	-	-	-	-	.
Cn1nnnc1SCC(=O)Nc1cccc([N+](=O)[O-])c1	-	-	-	-	-
Cn1cc(SCC(=O)NC2CCCC2)c2ccccc21	-	-	-	87.3	-
CCOc1cc(-c2sc(Nc3cc(C)ccc3OC)n[n+]2-c2ccccc2)ccc1OC	-	-	-	-	-
Cc1cc(C(=O)OCC(=O)N(C)c2c(N)n(Cc3ccccc3)c(=O)[nH]c2=O)c(C)n1-c1ccccc1	-	-	-	-	-
CC1=NOC(=O)/C1=C\c1ccc(-c2ccc(Br)cc2C(=O)O)o1	38	-	-	-	-
COc1ccc(-c2cn(CCCOCc3ccccc3)nn2)cc1	-	-	-	-	-
N#Cc1ccsc1NC(=O)CN1CCN(Cc2ccccc2)CC1	-	43.2	-	-	-
Cc1ccc(S(=O)(=O)NCC(=O)OCC(=O)N2CC(=O)Nc3ccccc32)cc1	-	-	-	-	-
CCOC(=O)/C(C)=N/NC(=O)c1cccc([N+](=O)[O-])c1	-	44.2	-	-	-
Nn1c(SCc2cccc(Oc3ccccc3)c2)nnc1C(F)(F)F	-	43.0	-	-	-
O=C(N/N=C/c1cc(Br)c(Br)s1)c1ccncc1	-	43.6	?	-	-
CS(=O)(=O)Nc1ccc(C2=NN(C(=O)c3ccccc3)C(c3cccs3)C2)cc1 (configuration not stated)	-	-	-	-	-
CC(=O)N1CCCCN2[C@@H](CO)[C@H](c3ccc(-c4cccc(C(=O)N(C)C)c4)cc3)[C@@H]2C1	-	-	-	102	.
Cc1ccc(S(=O)(=O)N(C)C[C@H]2Oc3ncc(Br)cc3C(=O)N([C@@H](C)CO)C[C@@H]2C)cc1	-	-	-	-	.
COc1cc(C(=O)N[C@@H](C)C(=O)N2CCC3(CC2)NCCc2[nH]cnc23)cc(OC)c1OC	-	-	-	-	-
O=C(CCC(=O)NNC(=O)COc1ccc(Br)cc1Br)NCc1ccccc1	-	-	-	-	-
